In paper PMC3445775 (Hepatology (Baltimore, Md.), 2012):
Entries after “also recorded” stand apart in the source; their conditions may differ.

How the values were obtained:
human FATP5 = target: T1, human FATP5 (Homo sapiens, UniProt Q9Y2P5); format: cell-based; conditions: for inhibition of FATP5-mediated LCFA uptake: result in words
T1 sequence (Q9Y2P5 1-690): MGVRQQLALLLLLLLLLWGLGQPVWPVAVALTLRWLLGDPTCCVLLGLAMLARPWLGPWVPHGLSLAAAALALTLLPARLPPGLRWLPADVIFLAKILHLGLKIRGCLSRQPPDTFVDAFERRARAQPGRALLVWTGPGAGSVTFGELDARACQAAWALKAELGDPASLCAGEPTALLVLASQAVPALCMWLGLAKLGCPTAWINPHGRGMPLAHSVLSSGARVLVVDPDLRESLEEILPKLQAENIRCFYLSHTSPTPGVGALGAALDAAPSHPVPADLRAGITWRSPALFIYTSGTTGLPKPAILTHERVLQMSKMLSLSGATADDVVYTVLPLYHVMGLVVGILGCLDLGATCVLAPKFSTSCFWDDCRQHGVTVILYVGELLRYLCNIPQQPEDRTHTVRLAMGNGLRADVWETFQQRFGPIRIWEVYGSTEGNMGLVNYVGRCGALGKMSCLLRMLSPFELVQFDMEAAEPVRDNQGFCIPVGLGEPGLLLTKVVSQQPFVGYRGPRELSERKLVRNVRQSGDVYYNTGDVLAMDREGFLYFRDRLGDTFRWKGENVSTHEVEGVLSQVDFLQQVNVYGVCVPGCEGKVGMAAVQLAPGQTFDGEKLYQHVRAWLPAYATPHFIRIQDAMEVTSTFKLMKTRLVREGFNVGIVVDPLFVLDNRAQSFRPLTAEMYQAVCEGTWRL
Procedure, shortened: (§1)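 HEK-293 cells stably expressing human FATP4, FATP2 or FATP5 were maintained in DMEM/10% FBS with 1 mg/ml G418. Cells were plated at 30,000–50,000/well overnight to 50–70% confluency. They were preincubated 30 min (5% CO2) with test compound, diluted from DMSO stock into HBSS with 20 mM HEPES, 4.5 g/L glucose and 0.1% fatty-acid-free BSA. Compound in quencher mix containing 2 μM C1-BODIPY-C12 was then added. Fluorescence (ex 488/em 515 nm, bottom read) was recorded every 2 min for 2 h, and uptake velocities were derived by linear regression.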

FATP5 and FATP2 = assay: Inhibition reversibility assay; format: cell-based, human; conditions: 30 min treatment followed by brief washes with PBS
human FATP2 = human FATP2 (Homo sapiens, UniProt O14975); format: cell-based; conditions: for inhibition of FATP2-mediated LCFA uptake: result in words
Procedure, shortened: as §1

293 cells = assay: XTT toxicity assay, stable 293 cell lines; format: cell-based, human; conditions: 48 hours
Procedure, shortened: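 Stable 293 cells in DMEM/FBS were incubated overnight in 5% CO2. The indicated test compound or DMSO control was added, and after a further 48 h viability was measured with an XTT kit per the manufacturer's instructions.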

[1] = test system: hepatic triglyceride accumulation; assay: Chronic bile acid injection during high-fat diet; format: in vivo, mouse; conditions: 3.2 mg/kg s.c. daily, 47 days
Procedure, shortened: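 Individually housed mice on a high-fat diet (60% calories from fat) received daily s.c. injections of test compound, 3.2 mg/kg in 20 μl DMSO, above the right hip for 47 days. Controls received DMSO vehicle. Mice were fasted 4 h and euthanised with CO2, and injection sites were checked for precipitate. Liver lysates were assayed for protein (BCA) and TAG.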

hepatic TAG content = assay: 7 week bile acid supplemented high-fat diet feeding; format: in vivo, mouse
[2] = test system: primary mouse hepatocytes from C57Bl/6 animals; assay: Quencher based LCFA uptake assay, wild-type mouse primary hepatocytes; format: cell-based
hepatic LCFA uptake = assay: Non-radioactive in vivo hepatic LCFA uptake assay; design: species or system mouse; conditions: WT mice, acute injection
hsFATP4 = hsFATP4 (Homo sapiens, UniProt Q6P1M0); assay: Quencher-based LCFA uptake assay, FATP4 expressing 293 cells; format: cell-based; conditions: result in words
Procedure, shortened: as §1

[3] = test system: primary human hepatocytes; assay: FACS-based LCFA uptake assay, primary human hepatocytes; format: cell-based; conditions: 10 or 100 μM, viable cells
Procedure, shortened: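 Suspended primary human hepatocytes were pretreated with test compound at 10 or 100 μM in DMEM (37°C, 5% CO2, 30 min). C1-BODIPY-C12 bound to 0.1% BSA was then added to a final 2 μM for 30 min at 37°C. Uptake was stopped on ice, and cells were centrifuged at 4°C and resuspended in cold PBS. Propidium iodide was added, and mean BODIPY fluorescence of 5000 viable PI-negative cells was taken from histogram plots.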

[4] = 0.5mg/g in high fat food, 7 weeks

hsFATP4, sequence (Q6P1M0 whole entry): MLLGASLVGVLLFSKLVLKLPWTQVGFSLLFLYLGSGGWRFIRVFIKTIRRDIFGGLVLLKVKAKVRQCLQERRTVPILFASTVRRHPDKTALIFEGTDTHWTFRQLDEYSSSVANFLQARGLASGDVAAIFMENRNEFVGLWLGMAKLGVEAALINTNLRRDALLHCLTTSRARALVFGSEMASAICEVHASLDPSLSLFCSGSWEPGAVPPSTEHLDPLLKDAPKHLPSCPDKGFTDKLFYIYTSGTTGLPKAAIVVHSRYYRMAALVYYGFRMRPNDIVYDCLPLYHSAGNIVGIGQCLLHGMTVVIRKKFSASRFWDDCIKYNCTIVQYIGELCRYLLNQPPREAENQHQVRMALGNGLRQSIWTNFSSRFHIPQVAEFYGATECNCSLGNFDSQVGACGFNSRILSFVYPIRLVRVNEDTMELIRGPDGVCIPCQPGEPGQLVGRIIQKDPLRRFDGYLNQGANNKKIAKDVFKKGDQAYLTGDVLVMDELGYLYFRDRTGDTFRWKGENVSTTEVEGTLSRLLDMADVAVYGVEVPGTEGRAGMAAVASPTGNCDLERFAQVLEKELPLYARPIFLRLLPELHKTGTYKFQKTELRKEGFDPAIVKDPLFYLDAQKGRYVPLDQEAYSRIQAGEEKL

Structure (SMILES)	IC50 (human FATP5) [µM]	inhibition of FATP5-mediated LCFA uptake (human FATP5)	Reversible Inhibition (FATP5 and FATP2)	IC50 (human FATP2) [µM]	inhibition of FATP2-mediated LCFA uptake (human FATP2)	further results
C[C@H](CCC(=O)O)[C@H]1CC[C@H]2[C@@H]3[C@H](O)C[C@@H]4C[C@H](O)CC[C@]4(C)[C@H]3C[C@H](O)[C@]12C [CA, cholic acid]	31	specifically inhibited FATP5-mediated LCFA uptake	complete reversibility and Yes			
COc1cc(/C=C2/SC(=S)N(c3cccc(Cl)c3)C2=O)cc(Br)c1O [CB-2, (5E)-5-[(3-bromo-4-hydroxy-5-methoxyphenyl)methylene]-3-(3-chlorophenyl)-2-thioxothiazolidin-4-one, reference compound]			Yes	8		
O=c1cc(-c2ccc([N+](=O)[O-])cc2)nc2c(-c3ccc(Cl)cc3)c(Cc3ccccc3)[nH]n12 [CB-5, 2-benzyl-3-(4-chlorophenyl)-5-(4-nitrophenyl)-1H-pyrazolo[5,1-b]pyrimidin-7-one, reference compound]	7		No (tox)	18		toxicity (XTT assay) (293 cells): marked cytotoxicity
Oc1c(C2=NCCNC(C(F)(F)F)=C2)ccc2ccccc12 [CB-6, 2-[7-(trifluoromethyl)-2,3-dihydro-1H-1,4-diazepin-5-yl]naphthalen-1-ol, reference compound]	38		irreversible and No	12		
C[C@H](CCC(=O)O)[C@H]1CC[C@H]2[C@@H]3[C@H](O)C[C@@H]4C[C@H](O)CC[C@]4(C)[C@H]3CC[C@]12C [CDCA, chenodeoxycholic acid]	10	specifically inhibited FATP5-mediated LCFA uptake	complete reversibility and Yes			
C[C@H](CCC(=O)O)[C@H]1CC[C@H]2[C@@H]3CC[C@@H]4C[C@H](O)CC[C@]4(C)[C@H]3CC[C@]12C [LCA, lithocholic acid]		no inhibition			no inhibition	body weight [1]: nor did it affect food consumption or body weight; food consumption [1]: nor did it affect food consumption or body weight; respiration [1]: neither triggered an increase in respiration; body weight (hepatic TAG content; [4]): Neither DCA nor LCA feeding resulted in changes; caloric output over a 36h period (hepatic TAG content; [4]): Neither DCA nor LCA feeding resulted in changes; food intake (hepatic TAG content; [4]): Neither DCA nor LCA feeding resulted in changes; respiratory rate (hepatic TAG content; [4]): Neither DCA nor LCA feeding resulted in changes; effect on liver TAG content (hepatic TAG content; result in words, LCA in high-fat diet model): had no effect; inhibition of LCFA uptake by primary mouse hepatocytes [2]: no inhibition; effect on in vivo hepatic LCFA uptake (hepatic LCFA uptake): had no effect; inhibition of FATP4 LCFA uptake (hsFATP4): neither DCA, UDCA, nor LCA inhibited; also recorded: No inhibition
C[C@H](CCC(=O)NCCS(=O)(=O)O)[C@H]1CC[C@H]2[C@@H]3CC[C@@H]4C[C@H](O)CC[C@]4(C)[C@H]3C[C@H](O)[C@]12C [TDCA, taurodeoxycholic acid]		inhibited neither FATP2 nor FATP5			inhibited neither FATP2 nor FATP5	
CC(CCC[C@@H](C)[C@H]1CC[C@H]2[C@@H]3[C@H](O)C[C@@H]4C[C@H](O)CC[C@]4(C)[C@H]3C[C@H](O)[C@]12C)C(=O)O (stereo partly drawn) [THCA, 3a,7a,12a-Trihydroxy-5β-cholestanoic acid]		weak inhibition			no inhibition	
C[C@H](CCC(=O)NCCS(=O)(=O)O)[C@H]1CC[C@H]2[C@@H]3[C@@H](O)C[C@@H]4C[C@H](O)CC[C@]4(C)[C@H]3CC[C@]12C [TUDCA, tauroursodeoxycholic acid]		did not inhibit			did not inhibit	inhibition of LCFA uptake by primary human hepatocytes [3]: but not TUDCA
C[C@H](CCC(=O)O)[C@H]1CC[C@H]2[C@@H]3[C@H](O)[C@@H](O)[C@@H]4C[C@H](O)CC[C@]4(C)[C@H]3CC[C@]12C [alpha-muricholic acid]		no effect on LCFA uptake				
